A selection: hits, their analogues and other compounds. The true share with any hit is near 1.5%.
APJ ag: agonists of human apelin receptor APJ, primary screen, CHO-K1 cells, PathHunter beta-arrestin, luminescence; P35414; 0% DMSO wells, 100% apelin; activation, % at 20 µM; actives 0.11% (n = 330,000);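 active = activation more than six SD over the plate average, tested at 20 µM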;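 also: 0% = DMSO alone and 100% = apelin-13 at 10 nM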
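Assay system: engineered CHO-K1 APJ arrestin reporter cells; Amount: 1000 CHO-K1 reporter cells seeded per well; Dosing: one dose, 20 µM compound, 1% DMSO; Times: compound stimulation 90 min at 25 °C, detection 60 min; Measured by: luminescent beta-gal fragment complementation, chemiluminescent substrate; Read-out: APJ–arrestin association signal; Controls: DMSO vs Apelin-13 10 nM.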
APJ antagonist: antagonists of human apelin receptor APJ, primary screen, CHO-K1 cells, beta-arrestin complementation, luminescence; P35414; inhibition, % at 20 µM; actives 0.32% (n = 330,000);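 active = inhibition above about 40% at 20 µM, limit read from the data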;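 also: cells challenged with 10 nM apelin-13 agonist together with compound; plate controls were apelin-13 plus DMSO wells for no effect and DMSO wells lacking apelin-13 for full effect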
EBI2 block: EBI2 receptor antagonists, beta-arrestin recruitment, primary screen, cell-based, luminescence, 7a,25-OHC stimulation, uHTS. AID 651636, 2012. actives 0.81% (n = 360,000). inhibition, % at 5 µM. G-protein coupled receptor 183 (Homo sapiens), P32249. 7a,25-OHC stimulated; in the data active = inhibition above about 38%;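 also: enzyme fragment complementation signal reports receptor beta-arrestin coupling in cells; 0% = agonist plus DMSO wells and 100% = wells without agonist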
CCR6 antagonist: CCR6 receptor antagonists, primary screen, cell-based, CHO-K1, luminescence, beta-arrestin, uHTS; inhibition, % at 20 µM; AID 493098, 2011; actives 0.49% (n = 340,000); CHO-K1 CCR6 PathHunter beta-arrestin, CCL20-stimulated; C-C chemokine receptor type 6 (Homo sapiens), P51684;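 active = compounds whose inhibition of the agonist-driven luminescence signal at 20 µM reaches about 50%, limit read from the data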;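 also: cells stimulated with CCL20 at 14 nM final; plate controls were DMSO with CCL20 for no effect and DMSO without agonist for full effect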
Target sequence (P51684 whole entry, looked up): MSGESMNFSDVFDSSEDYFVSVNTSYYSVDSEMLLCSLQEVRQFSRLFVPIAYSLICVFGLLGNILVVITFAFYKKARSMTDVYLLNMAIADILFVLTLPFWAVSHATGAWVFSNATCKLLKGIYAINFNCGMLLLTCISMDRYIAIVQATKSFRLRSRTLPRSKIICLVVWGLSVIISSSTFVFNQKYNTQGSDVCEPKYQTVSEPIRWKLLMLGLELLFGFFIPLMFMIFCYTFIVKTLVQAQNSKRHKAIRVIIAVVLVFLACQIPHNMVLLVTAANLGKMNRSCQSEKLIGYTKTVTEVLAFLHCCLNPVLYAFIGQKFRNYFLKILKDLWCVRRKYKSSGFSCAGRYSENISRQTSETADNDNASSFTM
CXCR6 inh: CXCR6 receptor inhibitors, primary screen, cell-based, beta-arrestin, luminescence, CHO-K1 PathHunter, 1536-well | C-X-C chemokine receptor type 6 (Homo sapiens), O00574 | inhibition, % at 20 µM | actives 0.36% (n = 360,000) | AID 602244, 2012; in the data active = inhibition above about 34%, passing the limit was not always enough;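 also: antagonist mode with CXCL16 agonist at 10 nM final; 0% = 10 nM CXCL16 with DMSO and 100% = unstimulated wells without agonist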
Target sequence (O00574 whole entry, looked up): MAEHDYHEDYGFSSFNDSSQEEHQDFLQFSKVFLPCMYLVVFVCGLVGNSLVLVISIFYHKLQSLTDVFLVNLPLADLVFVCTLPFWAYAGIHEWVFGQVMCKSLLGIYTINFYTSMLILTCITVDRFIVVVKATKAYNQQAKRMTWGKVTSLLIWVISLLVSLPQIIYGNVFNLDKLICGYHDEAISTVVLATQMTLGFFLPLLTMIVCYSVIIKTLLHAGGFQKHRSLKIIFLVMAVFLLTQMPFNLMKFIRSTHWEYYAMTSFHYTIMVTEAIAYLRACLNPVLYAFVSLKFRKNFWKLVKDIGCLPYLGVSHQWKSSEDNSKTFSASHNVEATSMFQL
APJ ag conf: agonists of human apelin receptor APJ, confirmation, cell-based, single concentration, CHO-K1, beta-arrestin, luminescence; shares compounds with APJ ag; CHO-K1 APJ PathHunter beta-arrestin; activation, % at 20 µM; actives 10% (n = 310); AID 2764, 2010;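 active = activation above 40%, taking the highest of four retests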;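 also: plate controls were DMSO wells for no effect and apelin-13 at 10 nM for full effect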
* hit, by the source's call; / = not tested or not shown.

SMILES	APJ ag	APJ antagonist	EBI2 block	CCR6 antagonist	CXCR6 inh	APJ ag conf
COc1ccc(/C=N/Nc2cc(C)nc3ccc(Br)cc23)cc1	16.7*	-6.2	-14.3	1.1	-3.5	36.8
COc1cc2sc3cc(NCC[C@@H]4CCCN4C)ccc3c(=O)c2cc1OC	-1.1	-1.4	-6.7	7.0	-8.0	/
CCOC(=O)c1ccc(N=c2sc(C(=O)OC)cc(=O)n2C2CC2)cc1	0.8	3.5	34.9	3.3	0.7	/
CCOc1ccc(/C=N/NC(=O)Cc2cccs2)cc1	1.3	-9.1	11.7	4.0	-9.6	/
COc1ccc2[nH]c3c(c2c1)CCN1C(=O)N([C@@H](C)C(=O)NC2CCN(Cc4ccccc4)CC2)C(=O)[C@]31C	18.3*	7.8	-4.9	8.4	-4.9	37.8
N/C(=N\OS(=O)(=O)c1ccc2ccccc2c1)c1ccncc1	27.7*	-30.6	-22.1	-27.0	-19.0	67.5*
CC(C)(C)c1ccc(C(=O)N2CCC(C(=O)c3ccccc3)CC2)cc1	-0.9	-1.5	11.8	7.0	-1.3	/
Cc1ccc(Cl)cc1NC(=O)c1cc2ccccc2cc1O	21.6*	-69.5	-3.5	-66.4	-16.4	33.5
CN1CCc2c(sc(/N=C/c3c[nH]c4ccccc34)c2C#N)C1	38.1*	3.3	0.2	17.4	7.0	-6.2
Cc1ccc(CCN=c2c([N+](=O)[O-])nn(-c3ccccc3)n2O)cc1	14.3*	-46.0	-9.2	-24.3	-13.0	24.7
O=C(Nc1ccc(NC(=O)c2ccc([N+](=O)[O-])cc2[N+](=O)[O-])cc1)c1ccco1	11.1*	-19.3	-6.5	-20.2	-10.8	11.0
CCCCc1cc(O)c(CCCC)c(O)c1	13.0*	-25.3	2.0	11.5	-17.3	20.6
CC(=O)NC(CC(=O)NNC(=O)c1cc2ccccc2cc1O)c1ccccc1 (centres undefined)	29.9*	-101.9	-3.2	-26.0	-14.0	14.4
O=C1OCCC1Sc1nnc(-c2ccccc2Br)n1Cc1ccccc1 (centres undefined)	-2.1	1.5	0.6	6.1	-3.9	/
Nc1c(C(O)(C(F)(F)F)C(F)(F)F)cc(C(O)(C(F)(F)F)C(F)(F)F)c2ccccc12	49.9*	-9.3	-21.4	6.1	4.3	37.1
Cc1ccc(NC(=S)NNC(=S)Nc2ccc(C)cc2)cc1	/	/	27.6	33.6	12.7	/
N#C/C(=C\c1ccc(C(=O)O)cc1)c1nc2sc3c(c2c(=O)[nH]1)CCCC3	/	/	7.2	7.6	-1.1	/
O=C(c1cc2cc(F)ccc2[nH]1)N1CCc2ccccc2C1	-2.9	-3.7	15.3	14.2	-2.3	/
COc1cccc(N2CCN(c3ncnc4c3[nH]c3ccccc34)CC2C)c1 (centres undefined)	19.0*	-57.4	/	/	/	41.4*
CC(C)(C)OC(=O)NCCCCCNC(=O)c1nc[nH]c1C(=O)NCc1ccc(CNC(=O)OC(C)(C)C)cc1	11.9*	-21.6	-38.9	-7.4	-26.1	9.2
COc1cc2nc(N3CCN(c4cc(C)ccc4C)CC3)nc(N)c2cc1OC	19.9*	-25.8	16.4	-5.1	-23.0	33.6
C=CCN(CC=C)S(=O)(=O)c1ccc(NC(=S)NC(=O)/C=C/c2ccc(C)cc2)cc1	-1.1	-30.0	14.9	17.6	8.6	/
CCOc1cc2[nH]c(=S)n(CCCC(=O)NCc3ccccn3)c(=O)c2cc1OCC	118.1*	8.2	1.0	12.9	-2.2	28.5
COc1ccccc1CNC(=O)CCC(=O)n1ncc2cc(C)ccc21	1.5	-8.7	-14.9	1.9	-1.4	/
Cc1ccc(-c2cc(C(=O)Nc3ccncc3)c3ccccc3n2)cc1	30.6*	-23.9	-40.5	-36.2	-6.3	11.5
SMILES	APJ ag	APJ antagonist	EBI2 block	CCR6 antagonist	CXCR6 inh	APJ ag conf
O=c1oc2cc(OCc3ccc([N+](=O)[O-])cc3)ccc2c2c1CCCC2	62.4*	7.4	-17.0	-14.2	-9.8	3.9
O=C(Cc1ccc(Cl)cc1)Nc1ccc(-c2nnc(-c3ccco3)o2)cc1	0.6	-9.8	-3.2	10.3	0.7	/
Cc1ccc(S(=O)(=O)NCCC(=O)NC(C)CCc2ccccc2)cc1 (centres undefined)	1.3	4.6	-0.7	1.6	8.7	/
COC(=O)Cn1cc(/C=C(/C#N)C(=O)N2CCOCC2)c2ccccc21	12.4*	-5.3	-11.3	0.4	5.1	5.6
Cc1cccc(C(=O)OCc2cc(=O)oc3c(C)c(C)ccc23)c1O	24.1*	11.3	8.0	-5.7	8.9	8.4
O=C(Nc1ccc(F)cc1)Nc1ccccc1C(=O)NCCN1CCNC1=O	-5.1	3.8	-15.6	6.4	-10.9	/
O=C(C1CCCCC1)N1C[C@@H](O)[C@H](n2cc(-c3ccc(F)cc3)nn2)C[C@@H]1c1ccccc1	/	/	16.7	/	0.1	/
COc1cccc2sc3ccc(NCCC4CCCN4C)cc3c(=O)c12 (centres undefined)	52.5*	-123.6	-4.0	14.7	-21.2	1.0
CC(=O)c1cccc(CN2CCC(n3nccc3NC(=O)c3ccc4c(c3)OCO4)CC2)c1	-2.9	-5.8	-5.3	-1.5	-8.0	/
O=C(Cn1c(=O)cnc2ccccc21)Nc1cccc(S(=O)(=O)N2CCCCC2)c1	-2.4	-3.1	-0.2	9.0	2.2	/
COc1ccc(C2CC(=O)C(C=NCCN3CCN(C(=S)Nc4ccccc4)CC3)=C(O)C2)cc1OC (centres undefined)	-2.2	12.9	2.4	4.7	-5.6	/
N/C(=N\OC(=O)c1cccnc1)c1ccccc1Cl	8.9*	-91.4	-14.1	-36.6	-15.0	22.1
CN(C)S(=O)(=O)c1ccc(-c2csc(N/N=C/c3ccco3)n2)cc1	24.0*	-40.4	-43.6	-13.6	-2.2	44.3*
O=C(OCc1nnc(-c2cccs2)o1)C1=NN(c2ccccc2)C(=O)CC1	-3.8	-20.4	-11.4	19.6	-4.5	/
CCCC(C(=O)Nc1cccc(S(=O)(=O)N2CCCC2)c1)c1ccccc1 (centres undefined)	-2.3	-43.7	6.0	16.7	5.1	/
COc1cc(/C=C(/C#N)c2nc3ccccc3[nH]2)ccc1OCC(=O)Nc1ccccc1C(C)C	28.7*	-18.1	-4.8	6.5	6.4	13.7
CCOc1cc([N+](=O)[O-])cc2c1C(=O)Nc1ccccc1O2	14.0*	-20.2	-3.7	-9.9	-8.0	10.9
C=CCn1c(SCC(=O)N2CCN(c3ccccc3)CC2)nc2c([nH]c3ccccc32)c1=O	65.2*	-17.0	-4.7	-0.1	1.9	11.2
COc1ccc(NC(=O)CCSc2ccc(C)cc2)cc1	1.9	13.7	-14.6	0.1	-0.9	/

Screens from PubChem BioAssay.
